According to ChEMBL document CHEMBL3044653, “Synthesis and herbicidal activity of 2-(substituted phenoxyacetoxy)alkyl-5,5-dimethyl-1,3,2-dioxaphosphinan-2-one” (J Agric Food Chem, 2012):

Assays:
Amaranthus retroflexus [1] = experiment: Post-emergence herbicidal activity against Amaranthus retroflexus assessed as inhibition at 150 g/hectare treated at two-leaf stage by green house assay; format: functional
Outline: (§1)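 Greenhouse postemergence spray of diluted formulation solutions onto broadleaf weeds at the two-leaf stage. Primary screen at 150 g ai/ha, with selected compounds retested at 75 and 37.5 g ai/ha. Abutilon was tested at 150 g ai/ha only. Read-out is percent herbicidal damage relative to an untreated control.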

Oryza sativa = experiment: Toxicity in Oryza sativa (rice) plant assessed as inhibition at 150 g/hectare; format: organism-based; conditions: in vivo
Outline: (§2)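 For crop selectivity, conventional crop varieties were planted in 12 cm diameter plots and given a postemergence treatment at 150 g ai/ha. Injury was scored as percent inhibition, with 0–10% classed as safe to the crop.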

Echinochloa crus-galli [2] = experiment: Post-emergence herbicidal activity against Echinochloa crus-galli (barnyard grass) assessed as inhibition at 150 g/hectare treated at one-leaf stage by green house assay; format: functional
Outline: (§3)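 Monocot weeds were sprayed postemergence in the greenhouse at the one-leaf stage with diluted formulation solutions. Primary dose was 150 g ai/ha, with follow-up doses of 75 and 37.5 g ai/ha for selected compounds. Activity is scored as percent herbicidal damage compared with an untreated control.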

Amaranthus retroflexus [3] = experiment: Post-emergence herbicidal activity against Amaranthus retroflexus assessed as inhibition at 37.5 g/hectare treated at two-leaf stage by green house assay; format: functional; outline: as §1
Eclipta prostrata [4] = experiment: Post-emergence herbicidal activity against Eclipta prostrata assessed as inhibition at 37.5 g/hectare treated at two-leaf stage by green house assay; format: functional; outline: as §1
Brassica juncea [5] = experiment: Post-emergence herbicidal activity against Brassica juncea assessed as inhibition at 75 g/hectare treated at two-leaf stage by green house assay; format: functional; outline: as §1
Brassica juncea [6] = experiment: Post-emergence herbicidal activity against Brassica juncea assessed as inhibition at 37.5 g/hectare treated at two-leaf stage by green house assay; format: functional; outline: as §1
Echinochloa crus-galli [7] = experiment: Post-emergence herbicidal activity against Echinochloa crus-galli (barnyard grass) assessed as inhibition at 37.5 g/hectare treated at one-leaf stage by green house assay; format: functional; outline: as §3
Setaria viridis [8] = experiment: Post-emergence herbicidal activity against Setaria viridis (green foxtail) assessed as inhibition at 75 g/hectare treated at one-leaf stage by green house assay; format: functional; outline: as §3
Digitaria sanguinalis [9] = experiment: Post-emergence herbicidal activity against Digitaria sanguinalis (hairy crabgrass) assessed as inhibition at 37.5 g/hectare treated at one-leaf stage by green house assay; format: functional; outline: as §3
Abutilon theophrasti = experiment: Post-emergence herbicidal activity against Abutilon theophrasti (velvetleaf) assessed as inhibition at 150 g/hectare treated at two-leaf stage by green house assay; format: functional; outline: as §1
Eclipta prostrata [10] = experiment: Post-emergence herbicidal activity against Eclipta prostrata assessed as inhibition at 75 g/hectare treated at two-leaf stage by green house assay; format: functional; outline: as §1
Glycine max = experiment: Toxicity in Glycine max (soybean) plant assessed as inhibition at 150 g/hectare; format: organism-based; conditions: in vivo; outline: as §2
Brassica juncea [11] = experiment: Post-emergence herbicidal activity against Brassica juncea assessed as inhibition at 150 g/hectare treated at two-leaf stage by green house assay; format: functional; outline: as §1
Eclipta prostrata [12] = experiment: Post-emergence herbicidal activity against Eclipta prostrata assessed as inhibition at 150 g/hectare treated at two-leaf stage by green house assay; format: functional; outline: as §1
Setaria viridis [13] = experiment: Post-emergence herbicidal activity against Setaria viridis (green foxtail) assessed as inhibition at 37.5 g/hectare treated at one-leaf stage by green house assay; format: functional; outline: as §3
Digitaria sanguinalis [14] = experiment: Post-emergence herbicidal activity against Digitaria sanguinalis (hairy crabgrass) assessed as inhibition at 150 g/hectare treated at one-leaf stage by green house assay; format: functional; outline: as §3
Digitaria sanguinalis [15] = experiment: Post-emergence herbicidal activity against Digitaria sanguinalis (hairy crabgrass) assessed as inhibition at 75 g/hectare treated at one-leaf stage by green house assay; format: functional; outline: as §3
Gossypium hirsutum = experiment: Toxicity in Gossypium hirsutum (cotton) plant assessed as inhibition at 150 g/hectare; format: organism-based; conditions: in vivo; outline: as §2
Brassica napus = experiment: Toxicity in Brassica napus (oilseed rape) assessed as inhibition at 150 g/hectare; format: functional; outline: as §2
Echinochloa crus-galli [16] = experiment: Post-emergence herbicidal activity against Echinochloa crus-galli (barnyard grass) assessed as inhibition at 75 g/hectare treated at one-leaf stage by green house assay; format: functional; outline: as §3
Setaria viridis [17] = experiment: Post-emergence herbicidal activity against Setaria viridis (green foxtail) assessed as inhibition at 150 g/hectare treated at one-leaf stage by green house assay; format: functional; outline: as §3
Amaranthus retroflexus [18] = experiment: Post-emergence herbicidal activity against Amaranthus retroflexus assessed as inhibition at 75 g/hectare treated at two-leaf stage by green house assay; format: functional; outline: as §1
Triticum aestivum = experiment: Toxicity in Triticum aestivum (wheat) plant assessed as inhibition at 150 g/hectare; format: organism-based; conditions: in vivo; outline: as §2
Zea mays = experiment: Toxicity in Zea mays (maize) plant assessed as inhibition at 150 g/hectare; format: organism-based; conditions: in vivo; outline: as §2

Row | SMILES | inhibition at 150 g/ha (Amaranthus retroflexus [1]) [%] | inhibition at 150 g/ha (Echinochloa crus-galli [2]) [%] | inhibition at 150 g/ha (Abutilon theophrasti) [%] | inhibition at 150 g/ha (Brassica juncea [11]) [%] | inhibition at 150 g/ha (Eclipta prostrata [12]) [%] | inhibition at 150 g/ha (Digitaria sanguinalis [14]) [%] | inhibition at 150 g/ha (Setaria viridis [17]) [%] | other results
1 | CC1(C)COP(=O)(C(OC(=O)COc2ccc(Cl)cc2Cl)c2ccc(Cl)cc2)OC1 (stereo not drawn) | 80 | 0 | 90 | 98 | 70 | 0 | 0 | inhibition (INH) (Oryza sativa): 10%; inhibition at 37.5 g/ha (Amaranthus retroflexus [3]): 30%; inhibition at 37.5 g/ha (Eclipta prostrata [4]): 0%; inhibition at 75 g/ha (Brassica juncea [5]): 90%; inhibition at 37.5 g/ha (Brassica juncea [6]): 80%; inhibition at 37.5 g/ha (Echinochloa crus-galli [7]): 0%; inhibition at 75 g/ha (Setaria viridis [8]): 0%; inhibition at 37.5 g/ha (Digitaria sanguinalis [9]): 0%; inhibition at 75 g/ha (Eclipta prostrata [10]): 0%; inhibition (INH) (Glycine max): 20%; inhibition at 37.5 g/ha (Setaria viridis [13]): 0%; inhibition at 75 g/ha (Digitaria sanguinalis [15]): 0%; inhibition (INH) (Gossypium hirsutum): 20%; inhibition at 150 g/ha (Brassica napus): 40%; inhibition at 75 g/ha (Echinochloa crus-galli [16]): 0%; inhibition at 75 g/ha (Amaranthus retroflexus [18]): 50%; inhibition (INH) (Triticum aestivum): 0%; inhibition (INH) (Zea mays): 0%
2 | CC(OC(=O)COc1ccccc1Cl)P1(=O)OCC(C)(C)CO1 (stereo not drawn) | 90 | 20 | 70 | 90 | 75 | 0 | 0 | –
3 | COP(=O)(OC)C(C)OC(=O)COc1ccc(Cl)cc1Cl (stereo not drawn) [CLACYFOS] | 96 | 0 | 100 | 85 | 90 | 0 | 0 | inhibition at 37.5 g/ha (Amaranthus retroflexus [3]): 70%; inhibition at 37.5 g/ha (Eclipta prostrata [4]): 60%; inhibition at 75 g/ha (Brassica juncea [5]): 95%; inhibition at 37.5 g/ha (Brassica juncea [6]): 90%; inhibition at 37.5 g/ha (Echinochloa crus-galli [7]): 0%; inhibition at 75 g/ha (Setaria viridis [8]): 0%; inhibition at 37.5 g/ha (Digitaria sanguinalis [9]): 0%; inhibition at 75 g/ha (Eclipta prostrata [10]): 80%; inhibition at 37.5 g/ha (Setaria viridis [13]): 0%; inhibition at 75 g/ha (Digitaria sanguinalis [15]): 0%; inhibition at 75 g/ha (Echinochloa crus-galli [16]): 0%; inhibition at 75 g/ha (Amaranthus retroflexus [18]): 95%
4 | CC1(C)COP(=O)(C(OC(=O)COc2ccccc2Cl)c2ccco2)OC1 (stereo not drawn) | 85 | 0 | 70 | 90 | 70 | 0 | 0 | –
5 | CC1(C)COP(=O)(C(OC(=O)COc2ccccc2Cl)c2ccccc2)OC1 (stereo not drawn) | 75 | 0 | 70 | 75 | 65 | 0 | 0 | –
6 | Cc1cc(OCC(=O)OC(C)P2(=O)OCC(C)(C)CO2)ccc1Cl (stereo not drawn) | 60 | 0 | 70 | 70 | 60 | 0 | 0 | –
7 | CC1(C)COP(=O)(C(OC(=O)COc2ccc(Cl)cc2)c2ccco2)OC1 (stereo not drawn) | 55 | 0 | 70 | 70 | 50 | 0 | 0 | –
8 | Cc1cc(Cl)ccc1OCC(=O)OC(c1ccco1)P1(=O)OCC(C)(C)CO1 (stereo not drawn) | 100 | 60 | 100 | 90 | 70 | 0 | 0 | –
9 | COP(=O)(OC)C(C)OC(=O)COc1ccc(Cl)cc1C (stereo not drawn) | 10 | 0 | 82 | 20 | 30 | 0 | 0 | –
10 | CC(OC(=O)COc1ccc(Cl)cc1)P1(=O)OCC(C)(C)CO1 (stereo not drawn) | 70 | 10 | 70 | 75 | 60 | 0 | 0 | –
11 | Cc1cc(OCC(=O)OC(c2ccco2)P2(=O)OCC(C)(C)CO2)ccc1Cl (stereo not drawn) | 60 | 0 | 70 | 65 | 55 | 0 | 0 | –
12 | CC1(C)COP(=O)(C(OC(=O)COc2ccc(Cl)cc2)c2ccccc2)OC1 (stereo not drawn) | 60 | 0 | 65 | 70 | 50 | 0 | 0 | –
13 | Cc1cc(Cl)ccc1OCC(=O)OC(c1ccccc1)P1(=O)OCC(C)(C)CO1 (stereo not drawn) | 100 | 40 | 100 | 90 | 75 | 0 | 0 | –
14 | Cc1cc(OCC(=O)OC(c2ccccc2)P2(=O)OCC(C)(C)CO2)ccc1Cl (stereo not drawn) | 65 | 0 | 65 | 65 | 60 | 0 | 0 | –
